Assay results of several laboratories.
Lines come from different studies, so protocols differ.
Target: Mitogen-activated protein kinase 13 (MAPK13, Homo sapiens, UniProt O15264)

| SMILES | observed | mode | technique | concentration | quantity | result |
| --- | --- | --- | --- | --- | --- | --- |
| CN(c1ncccc1CNc1nc(Nc2ccc3c(c2)CC(=O)N3)ncc1C(F)(F)F)S(C)(=O)=O | enzyme activity | inhibitor |  | 1 µM | inhibition | 42.1% |
| CCCOc1ccc(OC)c(F)c1C(=O)c1ccc(C(=O)N[C@@H]2CNC[C@H]2NC(=O)c2ccc3[nH]ncc3c2)cc1 | enzyme activity | inhibitor |  | 10 µM | remaining activity | 93% |
| CC(C)(C)c1nc(-c2cccc(NS(=O)(=O)c3c(F)cccc3F)c2F)c(-c2ccnc(N)n2)s1 | enzyme activity | inhibitor | radiometric | 1 µM | remaining activity | 85% |
| CC1=C(C#N)[C@@H](c2ccc3[nH]nc(C)c3c2)C(C#N)=C(c2ccc(Cl)cc2)N1 | cell-free assay |  | competition with immobilised ligand | 1 µM | remaining binding | 100% |
| Cn1c2c(c3ccc(Cl)c(Cl)c31)C(C#N)C1(CCOCC1)NC2=O (centres unmarked) | thermal stability |  | DSF | 10 µM | ΔTm | 0.4 °C |
| CNC(=O)c1cc(Oc2ccc(NC(=O)Nc3ccc(Cl)c(C(F)(F)F)c3)cc2)ccn1 | enzyme activity | inhibitor |  | 10 µM | inhibition | 56% |
| O=C(Nc1cccnn1)N1CCC(=Cc2cccc(Oc3ccc(C(F)(F)F)cn3)c2)CC1 | cell-free assay |  | competition with immobilised ligand | 1 µM | remaining binding | 86% |
| COc1cc(/C=C/C(=O)CC(=O)/C=C/c2ccc(O)c(OC)c2)ccc1O | enzyme activity | inhibitor |  | 1 µM | activity vs control | 105% |
| Nc1ncnc2occ(-c3ccc(NC(=O)Nc4cc(C(F)(F)F)ccc4F)cc3)c12 | cell-free assay | inhibitor |  | 20 µM | remaining signal | 0.4% |
| Cc1noc([C@H]2C[C@@H](c3ccc(C(F)(F)F)cc3)CN(C(=O)N3CCS(=O)(=O)C3)C2)n1 | cell-free assay |  | competition with immobilised ligand | 1 µM | remaining binding | 100% |
| Cc1ccc(Nc2nccc(N(C)c3ccc4c(C)n(C)nc4c3)n2)cc1S(N)(=O)=O | enzyme activity | inhibitor |  | 10 µM | inhibition | 0% |
| Nc1nc(Nc2ccccc2)sc1C(=O)c1c(F)cccc1F | enzyme activity | inhibitor |  | 10 µM | remaining activity | 62% |
| FC(F)c1nc2ccccc2n1-c1nc(N2CCOCC2)nc(N2CCOCC2)n1 | enzyme activity | inhibitor |  | 10 µM | remaining activity | 107% |
| Cc1cc(NC(=O)c2cccc3cc(-c4cccc5[nH]nc(N)c45)ccc23)ccc1F | enzyme activity | inhibitor |  | 0.1 µM | activity vs control | 101% |
| CC1(C)NC(=O)c2[nH]c3c(Cl)c(Cl)ccc3c2C1C#N (centres unmarked) | thermal stability |  | DSF | 10 µM | ΔTm | 0.9 °C |
| CN(C)C1CCN(CC#Cc2nn(C3CCCC3)c3nc(NCc4ccccc4)ncc23)C1 (centres unmarked) | enzyme activity | inhibitor | FRET | 10 µM | inhibition | 2% |
| CN1CCC2(CC1)NC(=O)c1c(c3ccc(Cl)c(Cl)c3n1C)C2C#N (racemic) | thermal stability |  | DSF | 10 µM | ΔTm | 0.4 °C |
| O=C(Nc1cnn(-c2csc(C(=O)NC3COC3)c2)c1)Nc1ccccc1Cl | enzyme activity | inhibitor |  | 5 µM | remaining activity | 122% |

| SMILES | observed | mode | technique | concentration | quantity | result |
| --- | --- | --- | --- | --- | --- | --- |
| Cc1nc(C2CCN(C(=O)c3ccc(OC(F)(F)F)cc3N)CC2)c2ncc(N3CCN(C)CC3)cc2n1 | cell-free assay |  | competition with immobilised ligand | 1 µM | remaining binding | 100% |
| CCOc1cc(-c2nncn2C)ccc1Nc1ncc2cc(C)nc(NCC(C)(C)C)c2n1 | enzyme activity | inhibitor | FRET | 1 µM | inhibition | < 15% |
| Nc1nc(NC2CCCCC2)sc1C(=O)c1ccccc1 | enzyme activity | inhibitor |  | 10 µM | remaining activity | 67% |
| CCN(CC)c1ccc(C2=NNC(=O)CC2C)cc1[N+](=O)[O-] (centres unmarked) | enzyme activity | inhibitor |  | 10 µM | remaining activity | 97% |
| Cn1c2c(Cl)c(Cl)ccc2c2cn[nH]c(=O)c21 | thermal stability |  | DSF | 10 µM | ΔTm | 0 °C |
| Cc1sc(C(=O)NC2COC2)cc1-n1cc(NC(=O)Nc2c(F)cccc2Cl)cn1 | enzyme activity | inhibitor |  | 10 µM | remaining activity | 89.2% |
| CCN(CC)CCNC(=O)c1c(C)[nH]c(/C=C2\C(=O)Nc3ccc(F)cc32)c1C | enzyme activity | inhibitor |  | 0.3 µM | inhibition | -17% |
| O=C1Nc2ccc(Cl)cc2C1=Cc1cc(Cl)c(O)c(Cl)c1 | cell-free assay |  |  | 0.5 µM | remaining signal | 97.8% |
| CCC(=O)N[C@@H]1CC[C@H](C(=O)N(C)c2ccc(-c3nc4ccccc4o3)cc2)C1 | cell-free assay |  | competition with immobilised ligand | 1 µM | remaining binding | 100% |
| Cc1ccc(C(=O)Nc2ccc(CN3CCN(C)CC3)c(C(F)(F)F)c2)cc1C#Cc1cnc2cccnn12 | enzyme activity | inhibitor |  | 23.5 nM | remaining activity | 93% |
| COc1cc2ncnc(Nc3ccc(Oc4ccccc4)c(C)c3C)c2cc1OC | enzyme activity | inhibitor |  | 1 µM | inhibition | 2% |
| Cc1nc(Cc2cccc(C(F)(F)F)c2)sc1-c1ccc(C(N)=O)nc1 | cell-free assay |  | competition with immobilised ligand | 1 µM | remaining binding | 99% |
| Cn1c2c(Cl)c(Cl)ccc2c2cc(N)[nH]c(=O)c21 | thermal stability |  | DSF | 10 µM | ΔTm | 0.5 °C |
| O=C(O)[C@@H]1[C@@H](Cn2nnc3ccccc3c2=O)CC[C@H]1C(=O)c1ccc(OCCC2CCOCC2)cc1 | cell-free assay |  | competition with immobilised ligand | 1 µM | remaining binding | 94% |
| Cc1ccc(NC(=O)c2ccc(CN3CCN(C)CC3)cc2)cc1Nc1nc(-c2cccnc2)cs1 | cell-free assay |  |  | 0.5 µM | remaining signal | 101% |
| O=C(O)c1cc(-c2ccc(C3CCNCC3)cc2)c2ccc(-c3ccc(C(F)(F)F)cc3)cc2c1 | cell-free assay |  | competition with immobilised ligand | 1 µM | remaining binding | 97% |
| COc1cc(Nc2cnc(C#N)c(O[C@H](C)CN(C)C)n2)ncc1-c1cnn(C)c1 | enzyme activity | inhibitor | radiometric | 10 µM | remaining activity | 73% |
